In ChEMBL document CHEMBL2150941, “Cytotoxic iridoids from the roots of Patrinia scabra” (J Nat Prod, 2012):
pIC50: −log10 of the molar value.

Legend:
[1] = system: HeLa; experiment: Cytotoxicity against human HeLa cells after 48 hrs by MTT assay; assay type: functional, cell-based
Procedure, shortened: (§1)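 Cells kept in DMEM with 10% FBS, penicillin and streptomycin at 37 °C, 5% CO2. Seeded at 2 × 10^4 cells/well, allowed to adhere for 24 h, then exposed for 48 h to graded compound concentrations […], with 5-fluorouracil as positive control. MTT (5 mg/mL stock) added for 4 h at 37 °C, formazan dissolved in DMSO, read at 570 nm. IC50 is the mean of three independent experiments run in duplicate.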

[2] = Cytotoxicity against human MNK45 cells after 48 hrs by MTT assay; assay type: functional, cell-based; details: MNK45, 48 h; procedure, shortened: as §1

SMILES | pIC50 [1] | pIC50 [2]
C[C@H]1C(=O)OC[C@H]2[C@@H]1C[C@H](O)[C@@]2(C)O [PATRISCABROL] | < 4.30 | < 4.30
COC(=O)C1=CO[C@@H](O[C@@H]2O[C@H](CO)[C@@H](O)[C@H](O)[C@H]2O)[C@@H]2[C@H](C)O[C@@H](O)C[C@H]12 [MORRONISIDE] | < 4.30 | < 4.30
C[C@@H]1C(=O)OC[C@H]2[C@@H]1C[C@H](O)[C@@]2(C)O [ISOPATRISCABROL] | 4.61 | < 4.30
C[C@H]1C(=O)OC[C@H]2[C@@H]1C[C@H](O[C@@H]1O[C@H](CO)[C@@H](O)[C@H](O)[C@H]1O)[C@@]2(C)O [PATRISCABROSIDE I] | < 4.30 | < 4.30
C=C1CO[C@]2(CO[C@@H]3O[C@H](CO)[C@@H](O)[C@H](O)[C@H]3O)C(C)=CC[C@H]12 [PATRIRIDOSIDE G] | < 4.30 | 5.06
C[C@H]1[C@H]2OC[C@@H]3[C@@H]1C[C@H](O)[C@@]3(C)O2 | < 4.30 | < 4.30
COC(=O)C1=CO[C@@H](O[C@@H]2O[C@H](CO)[C@@H](O)[C@H](O)[C@H]2O)[C@@H]2[C@H](C)O[C@H](OC)C[C@H]12 | < 4.30 | < 4.30
CC1=CC[C@@H]2[C@H](C)CO[C@]12CO[C@@H]1O[C@H](CO[C@@H]2OC[C@](O)(CO)[C@H]2O)[C@@H](O)[C@H](O)[C@H]1O [PATRIRIDOSIDE I] | < 4.30 | 4.51
C[C@H]1[C@H]2C[C@H](O)[C@@](C)(O[C@@H]3O[C@H](CO)[C@@H](O)[C@H](O)[C@H]3O)[C@H]2CO[C@@H]1O [PATRIRIDOSIDE F] | < 4.30 | < 4.30
C[C@@H]1C[C@@H]2OC=C(C=O)[C@@H]2[C@@H]1CO[C@@H]1O[C@H](CO)[C@@H](O)[C@H](O)[C@H]1O [PATRIRIDOSIDE D] | < 4.30 | 4.81
COC(=O)C1=CO[C@@H](O[C@@H]2O[C@H](CO)[C@@H](O)[C@H](O)[C@H]2O)[C@@H]2[C@H](C)O[C@H](O)C[C@H]12 | < 4.30 | < 4.30
C=C1CO[C@]2(CO[C@@H]3O[C@H](CO[C@@H]4OC[C@](O)(CO)[C@H]4O)[C@@H](O)[C@H](O)[C@H]3O)C(C)=CC[C@H]12 [PATRIRIDOSIDE H] | < 4.30 | 5.03
C=C(CO)[C@H]1C[C@H](OC(=O)CC(C)C)[C@@](C)(O)[C@H]1CO[C@@H]1O[C@H](CO)[C@@H](O)[C@H](O)[C@H]1O [PATRINIOSIDE] | < 4.30 | 4.62
C=C1COC(=O)[C@H]2[C@@H]1C[C@H](O)[C@@]2(C)O [JATAMANIN A] | < 4.30 | < 4.30
C[C@H]1C(=O)OC[C@H]2[C@@H]1CC[C@@]2(C)O [SCABROL A] | < 4.30 | < 4.30
C[C@H]1C(=O)OC[C@H]2[C@@H]1CC[C@@]2(C)O[C@@H]1O[C@H](CO)[C@@H](O)[C@H](O)[C@H]1O [PATRIRIDOSIDE E] | < 4.30 | < 4.30
C=C[C@H]1[C@H](O[C@@H]2O[C@H](CO)[C@@H](O)[C@H](O)[C@H]2O)OC=C2C(=O)OCC[C@H]21 [SWEROSIDE] | < 4.30 | 4.95
O=c1[nH]cc(F)c(=O)[nH]1 [FLUOROURACIL] | 5.02 | 4.92
COC(=O)C1=CO[C@@H](O[C@@H]2O[C@H](CO)[C@@H](O)[C@H](O)[C@H]2O)[C@@H]2[C@H](C)O[C@@H](OC)C[C@H]12 | < 4.30 | < 4.30
C[C@@H]1[C@H]2OC[C@@H]3[C@@H]1C[C@H](O)[C@@]3(C)O2 | < 4.30 | < 4.30
